Test system: MS2 coat protein
Assay: apparent Kd, MS2 coat protein; higher = weaker binding; RNA-MaP array; FMN 200 µM where present
Outline: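 Green signal was scaled to red-channel RNA signal and control-cluster median Fmax, and the apparent Kd was taken as the median of filtered per-cluster binding-curve fits. The binding series used SNAP-549-labelled MS2 coat protein from 0.7 or 1.5 nM, doubling to 3 µM, on designs transcribed by stalled E. coli RNA polymerase on Illumina sequencing-chip clusters. Each series ran without and then with constant ligand in 100 mM Tris-HCl pH 7.5, 80 mM KCl, 4 mM MgCl2, BSA, DTT, yeast tRNA and Tween-20.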

[1] = designed as: ON switch for flavin mononucleotide, no ligand
[2] = ligand present: flavin mononucleotide, designed as: ON switch for flavin mononucleotide
[3] = designed as: OFF switch for flavin mononucleotide, no ligand
[4] = ligand present: flavin mononucleotide, designed as: OFF switch for flavin mononucleotide

Sequence	apparent Kd [1]	apparent Kd [2]	apparent Kd [3]	apparent Kd [4]
CGAGCUGCCAGAGGAUAAUGGACAUGAGGAUCACCCAUGUGUCAGGAUAUGGGUUUCACAUGGACUCAGAAGGGACCAGCCCGA	107 nM	30.2 nM		
CAGUACUGAGGAUAUACAUGAGGAUCACCCAUGUGUUCGUGGUAGGAUAUCCGCAAAAGUAGAAGCCAGAAGGAGAUGUGCGUG			17.7 nM	13.9 nM
GUAGAGUCAGGAUAUACGAGAUCGAAAGAUCGUCGAUCCUUACAUGAGGAUCACCCAUGUAGAAGGGACUCUAC			22.7 nM	238 nM
UUGUUGUAUGUAGGAUAUGCGUAUUGUUAUUAUGCAGAAGGACAUGAGGAUCACCCAUGUAUAUUAUUAUUAUAUAUUAUAUAU			26.3 nM	43.5 nM
AUCAACUCGUCAGGAUAUACGUCACUGCGUCAGCAGUGUGGUAAGAUCACAUGAGGAUCACCCAUGUAGAAGGGACGAGCUGAU			12.5 nM	269 nM
AAUUCGUGUCGAGGAUAUAUUAUAUGACAACAAACACAUACAUGAGGAUCACCCAUGUCCCAUGUAUAGAAGGCGAUGUGUGUG	260 nM	228 nM		
UUAAUUAACAAGAAGGCUUACAUGAGGAUCACCCAUGUUGUACAUGGAUAAAGAGGAUAUUGCUAAUAAUUAUUUUUCUUAAUU			92.1 nM	57.5 nM
GGACAUUUACAGAAGGGCAAAUUUUAUAUUGAAUAUUUAGUUCUGAUUUGCAGGAUAUGUUUUACAUGAGGAUCACCCAUGUCC	59.9 nM	27.9 nM		
AGUAUGCGGCAGGAUAUCCAUCCGCGAAAAGGUGGAGAAGGGCUGACAUGAGGAUCACCCAUGUGCGUCUUGUA			29.7 nM	31 nM
GCAGACGUGGUGAGGAUAUGCUCUACCUCGGUAGAGCAGAAGGCACAUGAGGAUCACCCAUGUGGCUCCUCAUU			15.9 nM	21 nM
UCGACCAGCGCAACUCGAACAUGAGGAUCACCCAUGUACUCCAGAAGGCCGCCCAAGUACGGAGUGGAGGAUAUGGAGGUUCUC	56.9 nM	86.1 nM		
CCUGUGUGAGGAUAUGGUGUUGGCCAAAAGGAAUAGCUCCUCCAGAAGGCACAUGAGGAUCACCCAUGUCGUGG			18 nM	81.9 nM
UGAAAUCAUGUAGGAUAUGCAUGGCGAAGCUACGCAGAAGGACAUGAGGAUCACCCAUGUGCUAGCUACCGAGUUCGGUGGCAA			103 nM	215 nM
UGGAUCAAUACAGGAUAUGGUGACGCACAUGAGGAUCACCCAUGUCCGCAGCGUGCUAAGCACGCCCAGAAGGGUAUUGAUUCG	722 nM	69.4 nM		
CAGAGGAUGUAAGGAUAUCGUCAGGAAUACUGACGAGAAGGUACAUGAGGAUCACCCAUGUAUAUGAAAGAUAAUAAACCUCUG			14.4 nM	17.2 nM
CACGGUGAUGUAGGAUAUACGCUGGAAUACAGCGUAGAAGGACAUGAGGAUCACCCAUGUAAAGUGUCUCCGAAUAACACCGUG			33.8 nM	63.3 nM
AUGCCCUGAGGAUAUCUCAUCCCGCACAUGAGGAUCACCCAUGUUCUUCUCCGGGUUCCGAGAGAAGGCAGGCCUA			157 nM	81.9 nM
UGGUACAUGGGAGGAUAUCCUCAAGAGACAUGAGGAUCACCCAUGUAUUAUAUGCCUCUUGGCAUGGAGAAGGCCCAUGUACCU	56.2 nM	55.4 nM		
CCUGAGUCAGGAUAUUGUACCGGCCUGAAGCCAGACCGACCCAAGAAGGGACAUGAGGAUCACCCAUGUGAAAA			23.1 nM	24.7 nM
GUGCCUUGGGAGAAGGCCGAUAGCAAAGCUAUCGGAGGAUAUUCAUACCGGAAACGGACAUGAGGAUCACCCAUGUGGCACAAA	1280 nM	51.7 nM		
AAUAACAGAGGAUAUACUAUUUUAUGUGUUUGUUAUUUUGAACAUGAGGAUCACCCAUGUAGAAGGCUGAAUGA			27.7 nM	28 nM

Sequence	apparent Kd [1]	apparent Kd [2]	apparent Kd [3]	apparent Kd [4]
AACGGGUGGGUAGGAUAUGGCUAUGUCUCAUUGCUAGAAGGGCCAGCUGCUACAUGAGGAUCACCCAUGUCGUAGUGCACCCAG	72.4 nM	40.3 nM		
UCUCUGCGAGGAUAUACGUGCGCGCGCGCGCGCGCGCGCGUACAUGAGGAUCACCCAUGUAGAAGGCGCUCUGC			30.8 nM	28.2 nM
AACCGACAUGAGGAUCACCCAUGUCAGGAUAUGGACUGACACCGAAAGAGUGGAGGAACCAGAAGGGACUGGGC			32.4 nM	69.5 nM
UUACUACAUGAGGAUCACCCAUGUCAGGAUAUUGUCUAUACCGUGGAAGCUGUGUCGAUAAGAAGGGACUGUAU			20.5 nM	34.8 nM
GUCACUAGAGGAUAUACAAUGGUAUAUGAUCCUAGAGACAUACAUGAGGAUCACCCAUGUAGAAGGCUAGUAAU			81.7 nM	46.6 nM
CUUAGACAUGAGGAUCACCCAUGUCAGGAUAUCGUCUACCUGUGGAAACACAGGUAGACGAGAAGGGAUGUGUU			51.6 nM	41.4 nM
UUCUCGAUGUAGAAGGCCGCGUCCGGCUCACGCGGAGGAUAUACAUGAGGAUCACCCAUGUGUUUGUGGCUUAUAUGGUACGAA			43 nM	212 nM
GGAUGAGCAAUAGGAUAUGCUGGUAUUGAAUGGGUAGAAGGAUUUCUAGUGGUAAAGACAUGAGGAUCACCCAUGUAGCGGCCC	328 nM	265 nM		
GUGCGGUGAGGAUAUACGUAGGUGAAAAUCUGUGUGUUCCUACAUGAGGAUCACCCAUGUAGAAGGCAUGUCAC			53.5 nM	143 nM
GUACUGACAGGAUAUACAUGAGGAUCACCCAUGUCCUUAUGCUGACAAAAGUCAGCGUGUAGAAGGGUCUGUAC			141 nM	385 nM
UGAUCGAGAGAUCUUAGAUUCUGGUAGGAUAUACAUAAAAUGCGCUUUACAUGAGGAUCACCCAUGUAGAAGGACUAGAGUCUA			7.54 nM	9.8 nM
CUUUUGUGAGGAUAUUAGUAGUAAAUAAAUAAAUUUACUACUGAGAAGGCACAUGAGGAUCACCCAUGUUCCUC			36.7 nM	328 nM
ACAUGAGGAUCACCCAUGUGAAAGAAAUGGCUGACUUUGAGCUAGGAUAUUUGUGCAUAUCAAACGAAGAAGGAGCAUUACUGG			22.2 nM	21 nM
CUAGCAACAUGAGGAUCACCCAUGUAGGAUAUCGCUAUUGUAAUCAUGAAACAUGAUUACAAUAGCGAGAAGGACAUAUGCUAC			9.59 nM	11 nM
CUAAAUCAUGUAGGAUAUGCGUGGCGAAGCUAUGCAGAAGGACAUGAGGAUCACCCAUGUCUAUCCGUCUGCGUACAGACGGAA			25.1 nM	186 nM
GUAGCAUGCAGGCAGGAUAUUCAUAUUAAAACAUGAGGAUCACCCAUGUAGGCCGAAAGGCCUUGGGAGAAGGGCCACAUGCUAC	786 nM	52.6 nM		
GACCGAUAGUCAGGAUAUGCAUGGUUAGUUGAUUACAUGAGGAUCACCCAUGUAGAAGGGACUUUGGCGAAAUCCGUGAUGCGU			44.1 nM	115 nM
GUAUAUAUUACAUGAGGAUCACCCAUGUCAGAACGGGUAAUCAGAAGGUAUUAUUAGAGAAAGGGUAAGGAUAUGAUUAUAUAC	577 nM	321 nM		
UGUACUUAUUUUAAUUAUGAUUUACUAGAAGGUAGAUACAUGAGGAUCACCCAUGUUUAGAGUUCUAAGGAUAUAGAUUUUAUC	10.3 nM	10.2 nM		
GUCAGCUCGUGAGGAUAUACAUGUGCUGGAGACAGCAUUAUAUUUUUCACAUGAGGAUCACCCAUGUAGAAGGCACGAGCUGAU			16.5 nM	27.4 nM
GGUACUCAAAGAGUACGGAGUCGAACAUGAGGAUCACCCAUGUAGGAUAUGCUAUUCUUGAAGUUGCAGAAGGACAUGUGCAGC			10.9 nM	11.1 nM
